Measured values reported in ChEMBL document CHEMBL4715825, “Synthesis and biological evaluations of marine oxohexadecenoic acids: PPARα/γ dual agonism and anti-diabetic target gene effects” (Eur J Med Chem, 2018).
The source made the active and inactive calls. The calls are words filed in the database; no cut-off is given here.

Tests used:
SGBS [1] = assay: Effect on diabetic complication pathway in 8 day differentiated human SGBS cells assessed as downregulation of extracellular matrix-recptor interaction genes at 25 uM incubated for 8 days by Illumina sequencing method; assay type: functional, cell-based
Outline: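 SGBS cells were differentiated 4 days in Quickdiff supplemented with compound:BSA or rosiglitazone, then 4 days in 3FC. Total RNA was extracted, and strand-specific TruSeq libraries were sequenced on NextSeq 500 (2×75 bp paired-end). Reads were aligned to hg19 with Tophat/Bowtie and counted as RPKM by Cufflinks. Values are log2 fold over day 0 cells, grouped into KEGG gene sets (n = 2-4).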

[2] = target: T1, Peroxisome proliferator-activated receptor alpha (Homo sapiens) (UniProt Q07869); assay: Agonist activity at human PPARalpha in human HuH-7 cells assessed as increase in ACOX1 gene expression at 50 uM incubated for 24 hrs by SYBR-green based qPCR analysis; assay type: cell-based
T1 sequence (whole entry): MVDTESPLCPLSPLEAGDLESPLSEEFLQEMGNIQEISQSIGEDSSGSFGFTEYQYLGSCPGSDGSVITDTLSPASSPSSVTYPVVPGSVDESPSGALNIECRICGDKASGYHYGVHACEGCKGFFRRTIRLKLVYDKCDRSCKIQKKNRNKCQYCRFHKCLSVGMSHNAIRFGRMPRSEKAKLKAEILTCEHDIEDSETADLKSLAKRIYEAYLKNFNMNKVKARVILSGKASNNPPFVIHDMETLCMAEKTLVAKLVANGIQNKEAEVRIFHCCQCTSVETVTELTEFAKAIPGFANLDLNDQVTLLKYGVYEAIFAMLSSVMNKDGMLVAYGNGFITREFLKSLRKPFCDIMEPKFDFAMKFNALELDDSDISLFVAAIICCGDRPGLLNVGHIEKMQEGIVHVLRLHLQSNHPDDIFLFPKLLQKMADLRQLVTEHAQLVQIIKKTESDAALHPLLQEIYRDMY
Outline: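 Cells were seeded at 2×10^5 per well and treated 24 h later with compound in DMSO (final 0.1%). The next day, cells were washed and scraped into RLT buffer. RNA was isolated, and target gene mRNA was quantified by SYBR-green qPCR with specific primers.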

[3] = target: T2, Peroxisome proliferator-activated receptor gamma (Homo sapiens) (UniProt P37231); assay: Agonist activity at human PPARgamma in 8 day differentiated human SGBS cells assessed as decrease in IL-1 beta gene expression at 25 uM incubated for 24 hrs by SYBR-green based qPCR analysis; assay type: cell-based; conditions: filed as agonist
T2 sequence (whole entry): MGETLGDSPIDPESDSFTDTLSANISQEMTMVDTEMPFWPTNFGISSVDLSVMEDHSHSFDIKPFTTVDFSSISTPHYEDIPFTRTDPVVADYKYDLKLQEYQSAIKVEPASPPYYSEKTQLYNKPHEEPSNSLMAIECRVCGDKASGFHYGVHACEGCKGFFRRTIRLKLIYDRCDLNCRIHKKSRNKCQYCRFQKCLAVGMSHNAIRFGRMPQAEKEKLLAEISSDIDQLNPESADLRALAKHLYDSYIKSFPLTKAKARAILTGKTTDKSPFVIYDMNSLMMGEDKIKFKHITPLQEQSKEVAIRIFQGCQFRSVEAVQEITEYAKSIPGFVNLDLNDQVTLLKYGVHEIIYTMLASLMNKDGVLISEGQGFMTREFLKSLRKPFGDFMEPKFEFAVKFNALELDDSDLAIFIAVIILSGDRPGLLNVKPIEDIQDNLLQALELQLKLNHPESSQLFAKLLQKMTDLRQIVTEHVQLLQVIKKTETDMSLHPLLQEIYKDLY

[4] = target: T1, Peroxisome proliferator-activated receptor alpha (Homo sapiens); assay: Agonist activity at recombinant human PPARalpha LBD (168 to 468 residues) expressed in African green monkey COS-1 cells at 25 to 50 uM incubated for 18 hrs by luciferase reporter gene assay; assay type: cell-based; conditions: filed as agonist, dose 25-50 µM
Outline: (§1)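 Transient Gal4 one-hybrid assay in COS-1 cells (7×10^4 per well), transfected 24 h after seeding. Plasmids were Gal4-DBD fused to the human nuclear receptor LBD, a 5×UAS-SV40 luciferase reporter and pRL-CMV Renilla control. Ligand in DMSO (final 0.1%) was added 5 h post-transfection. Dual-luciferase activity was read after 18 h, expressed as RLU, from three biological replicates in quadruplicate.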

[5] = target: T3, Oxysterols receptor LXR-beta (Homo sapiens) (UniProt P55055); assay: Agonist activity at recombinant human LXRbeta LBD (155 to 461 residues) expressed in African green monkey COS-1 cells at 25 to 50 uM incubated for 18 hrs by luciferase reporter gene assay; assay type: cell-based; conditions: dose 25-50 µM; outline: as §1
T3 sequence (whole entry): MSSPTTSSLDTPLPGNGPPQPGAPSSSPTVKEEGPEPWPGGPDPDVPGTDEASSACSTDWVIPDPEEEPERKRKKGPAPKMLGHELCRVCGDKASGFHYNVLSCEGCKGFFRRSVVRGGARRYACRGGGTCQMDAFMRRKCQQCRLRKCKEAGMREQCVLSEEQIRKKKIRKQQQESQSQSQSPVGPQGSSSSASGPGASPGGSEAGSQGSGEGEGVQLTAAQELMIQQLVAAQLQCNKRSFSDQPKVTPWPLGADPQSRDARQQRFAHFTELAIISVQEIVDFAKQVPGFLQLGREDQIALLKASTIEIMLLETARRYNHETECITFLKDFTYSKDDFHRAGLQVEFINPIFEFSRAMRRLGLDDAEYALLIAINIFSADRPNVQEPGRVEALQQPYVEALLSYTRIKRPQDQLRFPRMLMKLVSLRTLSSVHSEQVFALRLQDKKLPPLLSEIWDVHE

SGBS [6] = assay: Induction of adipogenesis in 8 day differentiated human SGBS cells assessed as upregulation of steroid biosynthesis genes at 25 uM incubated for 8 days by Illumina sequencing method; assay type: functional, cell-based
Outline: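 SGBS cells were differentiated for 8 days: Quickdiff for days 0-4 with 2 µM rosiglitazone or 25 µM oxo-fatty acid:BSA, then 3FC. Total RNA was extracted (RIN 9.80-10.00) and strand-specific TruSeq libraries were sequenced on NextSeq 500 (2×75 bp paired-end). Reads were aligned to hg19 and quantified as RPKM. Data were expressed as log2 fold over day-0 cells (n = 2-4) and grouped into KEGG gene sets.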

SGBS [7] = assay: Induction of adipogenesis in 8 day differentiated human SGBS cells assessed as increase in PLIN1 mRNA expression at 25 uM measured upto 12 days by qRT-PCR analysis; assay type: functional, cell-based; conditions: time day <=12
Outline: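 SGBS cells were grown to confluence (day 0). Quickdiff medium was supplemented with compound or rosiglitazone for 4 days, followed by 3FC medium. DMSO or DMSO:BSA served as control. RNA was harvested on days 0, 4, 8 and 12, and expression was measured by SYBR-green qPCR. Data are mean ± SEM of at least three biological replicates in duplicate.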

| SMILES | Activity (SGBS [1]) | Activity [2] | Activity [3] | Activity [4] | Activity [5] | Activity (SGBS [6]) | Activity (SGBS [7]) |
| --- | --- | --- | --- | --- | --- | --- | --- |
| CCCCCCCC(=O)/C=C/CCCCCC(=O)O | Active | inactive | Active | Active | inactive | Active | Active |
| CCCCC/C=C/C(=O)CCCCCCCC(=O)O | Active | inactive | Active | Active | inactive | Active | Active |
